Ecoli rRNA inh: reduced GFP signal of wild-type E. coli, primary screen, bacterial rRNA inhibitor project, GFP/RFP fluorescence, OD600, single point; E. coli WT GFP vs humanized-ribosome RFP mutants, 24 h; hits give low values; DMSO median 0, no signal -100; GFP signal change (wild-type ribosome), % (test concentration not listed); 350,000 compounds, 1.6% hits;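 active = significant combined selectivity score with lowered wild-type GFP, culture density cut under 30%, mutant RFP and density less affected; inactive = any of these conditions unmet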
FN deposition inh: inhibitors of fibronectin matrix deposition, primary screen, AH1F cells, Alexa488-fibronectin fluorescence, plate reader. AH1F fibroblasts, overnight. inhibition, % at 12.6 µM. 350,000 compounds, 0.086% hits;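 active = mean inhibition across replicates of 30% or more, regardless of how many single replicates reach that level; inconclusive = mean under 30% yet at least half of replicates reach 30%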
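Assay system: AH1F fibroblasts / Quantity: 10000 cells per well / Medium: DMEM plus 2% serum, read in PBS / Reagent: labelled fibronectin 24 nM / Dosing: single dose, pinned / Times: 1 h cell attachment, overnight exposure to compound and label / Signal: fluorescence, ex 485 nm, em 525 nm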
FGF22 binding: binders of human FGF22 protein, primary screen, FGF22 synaptogenesis inhibitor project, biophysical, thermal shift, single point. 340,000 compounds, 1.5% hits. recombinant FGF22 thermal shift, SYPRO orange fluorescence; percent of sucrose octasulfate shift, DMSO zero. activity (Tm shift, normalised), % at 9.99 µM. Fibroblast growth factor 22 (Homo sapiens), Q9HCT0;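 active = mean Tm shift, scaled 0 neutral to 100 positive control, at about 1.3% or above, every replicate too, limit read from the data; inconclusive = no clear call, values can overlap the other calls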
Target sequence (Q9HCT0 whole entry, looked up): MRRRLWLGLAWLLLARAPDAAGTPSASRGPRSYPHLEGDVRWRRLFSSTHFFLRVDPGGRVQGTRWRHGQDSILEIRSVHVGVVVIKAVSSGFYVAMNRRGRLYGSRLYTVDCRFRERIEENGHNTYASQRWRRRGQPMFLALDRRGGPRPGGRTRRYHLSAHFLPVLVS
SIRT5 block: SIRT5 desuccinylase inhibitors, primary screen, biochemical, fluorescence imaging, single point, set 5. Purified SirT5, succinyl-peptide AMC, trypsin-coupled fluorescence. 330,000 compounds, 1.1% hits. inhibition, % at 15 µM. AID 652115, 2013; in the data active = inhibition above about 15%; inconclusive = no clear call, values can overlap the other calls
Statin myotox sup: suppressors of statin myotoxicity in C2C12 myotubes, primary screen, cell-based, single point, plate reader; 330,000 compounds, 0.78% hits; rescue of ATP level, % at 7.49 µM; C2C12 myotubes + simvastatin, ATP luminescence, 48 h; scaled: DMSO 0, geranylgeraniol control 100; AID 602340, 2012;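 active = mean ATP rescue above about 67%, or every replicate alone reaching that limit, limit read from the data, passing the limit was not always enough; inconclusive = no clear call, values can overlap the other calls; inactive = mean under the limit and some replicate under it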;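 also: myotubes were challenged with 10 µM simvastatin during compound exposure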
E-sel inducer: E-selectin induction in HUVECs, primary screen, imaging, HUVEC, immunofluorescence imaging, single point; 260,000 compounds, 0.37% hits; P16581; normalized: neutral wells 0, TNF-alpha wells 100; AID 686992, 2013; activation, % at 7.58 µM;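 active = mean E-selectin-positive cell signal at least 10% of the positive control, reached in at least 60% of replicates, without over 20% cell loss; inconclusive = no rule given, readout overlaps actives, possibly toxicity-flagged; inactive = the rest, including those meeting only one limit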
Target sequence (P16581 whole entry, looked up): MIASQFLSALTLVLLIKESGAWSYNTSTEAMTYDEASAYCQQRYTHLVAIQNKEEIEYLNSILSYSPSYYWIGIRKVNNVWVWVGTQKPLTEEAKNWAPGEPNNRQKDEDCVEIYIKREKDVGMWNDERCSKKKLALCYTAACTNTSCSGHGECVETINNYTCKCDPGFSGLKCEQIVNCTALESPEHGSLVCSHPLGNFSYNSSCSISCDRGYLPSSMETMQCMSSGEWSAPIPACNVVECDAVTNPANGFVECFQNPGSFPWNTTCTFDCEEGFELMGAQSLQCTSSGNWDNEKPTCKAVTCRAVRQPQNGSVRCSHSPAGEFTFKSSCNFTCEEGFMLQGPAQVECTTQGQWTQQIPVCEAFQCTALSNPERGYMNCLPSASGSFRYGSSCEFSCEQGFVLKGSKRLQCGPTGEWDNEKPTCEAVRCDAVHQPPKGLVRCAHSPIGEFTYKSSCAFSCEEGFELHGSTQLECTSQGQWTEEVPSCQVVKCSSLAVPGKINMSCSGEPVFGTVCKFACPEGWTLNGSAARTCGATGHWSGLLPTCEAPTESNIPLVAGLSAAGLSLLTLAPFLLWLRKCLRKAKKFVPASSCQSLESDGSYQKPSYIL
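Material: HUVEC primary endothelial cells; Amount: 3,000 cells per well; Dosing: single concentration; Medium: EGM-2 growth medium on 0.1% gelatin-coated wells; Read-out basis: percent E-selectin-positive cells; Signal: immunofluorescence imaging; Control set: TNF-alpha, DMSO.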
Large screens that a line does not name were inactive. Most compounds without a hit are left out; they make up all but 4% or so of the library.

Cc1noc(C)c1S(=O)(=O)Nc1ccc2c(c1)C(=O)N([C@H](C)CO)C[C@H](C)[C@@H](CN(C)Cc1ccc(C(F)(F)F)cc1)OCCCC[C@H](C)O2	SIRT5 block 25.1 (no result: FN deposition inh, Statin myotox sup)
C[C@H]1CCCCO[C@H](CN(C)C(=O)Nc2ccc(F)cc2)[C@@H](C)CN([C@@H](C)CO)C(=O)c2cc(NC(=O)Nc3ccc(C(F)(F)F)cc3)ccc2O1	FGF22 binding 1.6 (no result: FN deposition inh, Statin myotox sup)
Cc1ccc(NC(=O)c2cccc3cccnc23)cc1	none
Cc1ccc(-n2c(C)nc3ccsc3c2=O)cc1	Ecoli rRNA inh -36.3 (no result: E-sel inducer)
O=C(COc1ccc(Cl)cc1)Nc1nc(-c2ccncc2)cs1	none (no result: FN deposition inh)
Nc1nc(Nc2cccc(F)c2)nc(N2CCOCC2)c1[N+](=O)[O-]	Ecoli rRNA inh -29 (no result: Statin myotox sup)
COC(=O)c1c(NC(=O)C2(C)Cc3ccccc3C(=O)O2)sc2c1CCCC2 (centres undefined)	SIRT5 block 19 (no result: FN deposition inh, FGF22 binding, E-sel inducer)
C=CCC(=O)N1CCCC(CNC(=O)c2ccc(-c3ccccc3)cc2)C1 (centres undefined)	none
Cc1cccc(OCCCCc2c(C)n[nH]c2C)c1C	Statin myotox sup 103.5 (no result: FN deposition inh, E-sel inducer)
[N-]=[N+]=NCc1ccccc1C[C@]1(C(=O)NCc2ccccc2)COC(c2ccc(OCCCO)cc2)=N1	none (no result: Ecoli rRNA inh, FN deposition inh, Statin myotox sup, E-sel inducer)
COCCNC(=O)C1CCCN(S(=O)(=O)c2c(C)noc2/C=C/c2cccs2)C1 (centres undefined)	none (no result: Statin myotox sup)
COC(=O)C1=C(C)NC(=O)CC1c1cc(Br)ccc1F (centres undefined)	Statin myotox sup 111 (no result: Ecoli rRNA inh, FN deposition inh, FGF22 binding, SIRT5 block, E-sel inducer)
O=C(C[C@H]1C[C@@H]2c3cc(NS(=O)(=O)c4ccccc4)ccc3O[C@@H]2[C@H](CO)O1)NC1CCCCC1	none
Cc1c(CCOC(=O)C23CC4CC(CC(C)(C4)C2)C3)sc[n+]1Cc1ccccc1	none (no result: Ecoli rRNA inh, FN deposition inh, FGF22 binding, SIRT5 block, E-sel inducer)
CC(C)NC(=O)NCC[C@H]1CC[C@@H](NC(=O)c2ccc(F)cc2)[C@@H](CO)O1	none
CCCS(=O)(=O)N1CCCC(C(=O)NCCN2CCC(Cc3ccccc3)CC2)C1 (centres undefined)	Statin myotox sup 117 (no result: Ecoli rRNA inh, FN deposition inh, FGF22 binding, SIRT5 block, E-sel inducer)
Cc1cccn2c(=O)c3cc(C(=O)NCC4CCCO4)c(=N)n(C4CCCC4)c3nc12 (centres undefined)	SIRT5 block 81.1 (no result: E-sel inducer)
O=C(NC1CCCCC1)N1CC(=O)N2[C@H](C1)[C@H](c1ccc(-c3cccnc3)cc1)[C@@H]2CO	none (no result: FGF22 binding, Statin myotox sup)
CCCN(CCC)CCCNC(=O)c1cc2c(=O)n(CC)c3ccccc3c2s1	none (no result: E-sel inducer)
COc1cccc(-c2cccc(NC(=O)C3CCN(Cc4nccs4)CC3)c2)c1	none (no result: Statin myotox sup, E-sel inducer)
C[C@H]1CN([C@@H](C)CO)C(=O)Cc2cc(NS(=O)(=O)c3ccc(Cl)cc3)ccc2O[C@@H]1CN(C)Cc1ccc(Oc2ccccc2)cc1	SIRT5 block 17
Cc1nc(-c2cccc(NC(=O)c3cccc(S(=O)(=O)N4CCCC4)c3)c2)cs1	Ecoli rRNA inh -29 (no result: E-sel inducer)
O=C(CN1CCNC(=O)C1)NCCc1ccc(Cl)cc1Cl	none (no result: Statin myotox sup)
Cc1nc(-c2ccc(NC(=O)c3ccccc3C)cc2)cs1	Ecoli rRNA inh -27.2
CC(=O)c1ccc(NC(=O)CSc2nnc(C3CC3)n2C)cc1	none (no result: E-sel inducer)
CCOC(=O)c1ccc2c(c1)C(=O)N(C1CCCCC1)C2=O	none (no result: Ecoli rRNA inh, FN deposition inh, Statin myotox sup, E-sel inducer)
CCN1C=C(C(C)=O)C(=O)CC1	FGF22 binding 43 (no result: SIRT5 block)
COc1ccc(NC(=O)Cn2nnc(C(=O)Nc3ccccc3C)c2N)cc1	FGF22 binding 43.5 (no result: Statin myotox sup, E-sel inducer)
CCOC(=O)C1(CC2CCCCO2)CCN(C(=O)Nc2ccc(C(=O)OC)cc2)CC1 (centres undefined)	Ecoli rRNA inh -19.1
COc1ccc(NC(=O)Cn2nnc(C(=O)Nc3ccc(F)c(Cl)c3)c2N)cc1	SIRT5 block 15.5 (no result: E-sel inducer)
CCOC(=O)Cn1cc(/C=C(\C#N)C(=O)N2CCOCC2)c2ccccc21	none (no result: Statin myotox sup)
O=C(NCCc1ccccc1)C1c2ccccc2C(=O)N1Cc1cccs1 (centres undefined)	SIRT5 block 34
O=C(Nc1nc2ccc(F)cc2s1)c1ccc([N+](=O)[O-])o1	Ecoli rRNA inh -26 (no result: SIRT5 block)
Cc1ccc(-n2c([C@@H]3C[C@H]3c3ccccc3)n[nH]c2=S)cc1	none (no result: E-sel inducer)
C[C@H](CO)N1C[C@H](C)[C@H](CN(C)Cc2ccc(C(=O)O)cc2)OCCCC[C@H](C)Oc2ccc(NC(=O)Cc3ccccc3)cc2C1=O	none (no result: FN deposition inh, Statin myotox sup)
CC(C)(C)OC(=O)NCCc1nnc(SCc2ccccc2)o1	none (no result: Statin myotox sup, E-sel inducer)
O=C(CCN1CCCCC1)NCC[C@@H]1CC[C@H](NC(=O)C2CC2)[C@@H](CO)O1	none (no result: FN deposition inh)
CCOc1ncccc1C(=O)Nc1ccc(F)c(F)c1	FGF22 binding 43.5 (no result: Statin myotox sup)
COc1ccc([C@@H]2CC=C(C(=O)O)[C@H](c3ccc(C)cc3)N2S(=O)(=O)c2ccc(C)cc2)cc1OC	none
O=C(C[C@H]1CC[C@@H](NC(=O)c2ccc3c(c2)OCO3)[C@H](CO)O1)NC1Cc2ccccc2C1	none
O=C(CN1CC(=O)Nc2ccccc21)Nc1ccc(F)c(F)c1	FGF22 binding 43 (no result: Statin myotox sup)
CCn1c(SCC(=O)NNC(=S)Nc2ccccc2)nnc1-c1ccc(Cl)cc1	none (no result: Statin myotox sup, E-sel inducer)
Cc1cc(=O)[nH]c2ccc(S(=O)(=O)Nc3ccccc3)cc12	none (no result: E-sel inducer)
CNC[C@@H]1Oc2cc(C#Cc3ccccn3)ccc2S(=O)(=O)N([C@H](C)CO)C[C@H]1C	none (no result: FN deposition inh)
COc1ccc(NC(=O)Nc2ccc3c(c2)C(=O)N([C@@H](C)CO)C[C@@H](C)[C@H](CN(C)C(=O)Nc2cccc4ccccc24)OCCCC[C@H](C)O3)cc1	SIRT5 block 20.4
